# This is a sample that favours compounds with a hit; in the whole collection about 2.7% have one here.
# pPAFAH FP inh: inhibitors of human plasma PAF acetylhydrolase (pPAFAH); Q13093; recombinant pPAFAH, FP-rhodamine probe fluorescence polarization; inhibition, % at 3.39 µM; 1.5% of 330,000 active; AID 463082;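 active = inhibition above the mean inhibition across the screen plus 3 SD, cut at about 25% in these data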;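 note: inhibitors block binding of the rhodamine activity-based probe so polarization drops; 0% = enzyme with DMSO and 100% = wells lacking pPAFAH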
# RBBP9 inhibitor: human RBBP9 hydrolase inhibition | O75884 | recombinant RBBP9, FP-Rh probe fluorescence polarization | inhibition, % at 7.94 µM | 0.2% of 220,000 active | AID 1515;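 active = inhibition above the campaign mean of all tested compounds plus 3 SD, cut at about 14% in these data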;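 note: plate controls were DMSO wells with RBBP9 for no effect and wells lacking RBBP9 protein for full effect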
# Target sequence (O75884 whole entry, looked up): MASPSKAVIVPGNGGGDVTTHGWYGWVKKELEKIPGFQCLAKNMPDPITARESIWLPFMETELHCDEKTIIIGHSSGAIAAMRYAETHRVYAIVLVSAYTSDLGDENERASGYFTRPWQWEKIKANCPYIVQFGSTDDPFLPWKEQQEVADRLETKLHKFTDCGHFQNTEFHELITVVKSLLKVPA
#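 System: RBBP9 protein / Buffer or medium: Tris/NaCl buffer pH 8.0 with 0.1% Pluronic / Probe or stimulus: Serine-hydrolase probe FP-Rh, 375 nM pre-mixing / Dosing: 7.94 µM single dose, 0.794% DMSO / Times: enzyme-compound preincubation 30 min, then probe labeling 45 min, 25 °C / Technique: fluorescence polarization (mP), excitation 525 nm, emission 598 nm / Replication: singlicate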
# PAFAH1B2 FP inh: blocks human PAF acetylhydrolase 1b catalytic subunit 2. P68402. recombinant PAFAH1B2, FP-rhodamine activity probe, fluorescence polarization. inhibition, % at 3.39 µM. 1.2% of 340,000 active. AID 492953;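 active = inhibition above the mean of all tested compounds plus 3 SD, cut at about 24% in these data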;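 note: 0% = enzyme with DMSO and 100% = wells lacking PAFAH1B2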
# Target sequence (P68402 whole entry, looked up): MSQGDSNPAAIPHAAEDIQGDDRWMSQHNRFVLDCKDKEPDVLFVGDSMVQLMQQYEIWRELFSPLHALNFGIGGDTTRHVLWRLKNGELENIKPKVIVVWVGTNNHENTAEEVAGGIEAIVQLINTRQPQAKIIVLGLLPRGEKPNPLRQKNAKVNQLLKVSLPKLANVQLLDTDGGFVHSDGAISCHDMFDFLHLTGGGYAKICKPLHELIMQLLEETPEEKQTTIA
# PAFAH1B3 inh: blocks human PAF acetylhydrolase 1B catalytic subunit 3 | 0.28% of 340,000 active | recombinant PAFAH1B3, FP-rhodamine probe, fluorescence polarization | inhibition, % at 3.39 µM | AID 492972;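 active = inhibition above the screen-wide average of all tested compounds plus 3 SD, cut at about 25% in these data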;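 note: 0% = enzyme with DMSO only and 100% = wells lacking PAFAH1B3 protein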
# Target sequence (Q15102 whole entry, looked up): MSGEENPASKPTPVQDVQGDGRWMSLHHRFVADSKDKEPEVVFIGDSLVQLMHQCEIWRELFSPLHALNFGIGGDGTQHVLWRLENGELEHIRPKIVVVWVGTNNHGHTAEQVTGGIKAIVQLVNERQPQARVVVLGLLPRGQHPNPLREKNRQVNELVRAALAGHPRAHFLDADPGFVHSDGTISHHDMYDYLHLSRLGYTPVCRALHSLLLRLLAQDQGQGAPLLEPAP
# PAFAH2 inh: PAFAH2 (human) inhibition. recombinant PAFAH2, FP-rhodamine activity probe, fluorescence polarization. inhibition, % at 3.39 µM. Q99487. AID 492956. 0.99% of 340,000 active;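 active = inhibition above the mean over all tested compounds plus 3 SD, cut at about 30% in these data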;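 note: inhibitors block probe labeling of enzyme so polarization drops; 0% = enzyme with DMSO and 100% = wells lacking PAFAH2 protein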
# PAFAH2 confirm: confirmation of human PAFAH2 inhibitors | inhibition, % at 3.39 µM | 65% of 2,300 active | AID 493030 | recombinant PAFAH2, FP-rhodamine activity probe, fluorescence polarization | shares compounds with PAFAH2 inh;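 active = mean inhibition over three repeats above a set limit taken from the earlier primary screen, cut at about 30% in these data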;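 note: inhibitor blocks binding of rhodamine activity probe so polarization falls; 0% = enzyme with DMSO and 100% = wells lacking PAFAH2 protein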
# An asterisk follows results filed as active; . = no result shown.
SMILES,pPAFAH FP inh,RBBP9 inhibitor,PAFAH1B2 FP inh,PAFAH1B3 inh,PAFAH2 inh,PAFAH2 confirm
CC1C/C(=C/c2cccs2)C(=O)/C(=C/c2cccs2)C1 (stereo not given),15.8,-6.0,-5.9,-5.2,-5.5,.
CC1CCC(C(C)C)C(OC(=O)COC(=O)c2ccc(N)cc2)C1 (stereo not given),7.1,-6.4,14.8,-3.7,53.5*,33.8*
Cc1ccc(NC(=O)c2ccccc2NS(=O)(=O)c2ccc(Cl)s2)cc1,9.4,-0.9,11.4,1.1,71.5*,73.5*
c1cnc2ccc3ncccc3c2c1,-4.2,-1.9,6.8,7.6,-2.0,.
COc1ccc(C(=O)c2sc(NC(C)C)nc2N)cc1OC,0.5,2.8,3.5,8.3,3.5,.
Cc1n[nH]c(C)c1Cc1ccc(C(=O)O)cc1,-0.9,-4.6,-0.1,4.2,-2.2,.
O=C(NNC(=O)c1cc(Cl)ccc1O)c1cccs1,8.0,.,5.0,9.0,76.5*,72.7*
CCOC(=O)N1CCN(C(=O)c2ccccc2NC(=O)c2ccc(Br)cc2)CC1,-4.0,-3.9,2.5,-1.7,43.7*,25.8
COc1ccc(-c2csc(NC(C)=O)n2)cc1OC,4.5,6.3,6.9,8.4,0.5,.
CSc1ccccc1NC(=O)COC(=O)c1ccc(O)cc1,15.6,-7.9,1.8,8.7,54.1*,37.8*
CCc1ccc(C(=O)OCC(=O)N(CCOC)c2c(N)n(Cc3ccccc3)c(=O)[nH]c2=O)cc1,2.9,.,3.1,11.8,0.0,.
O=[N+]([O-])c1ccccc1OCCN1CCOCC1,0.5,.,3.8,3.8,0.4,.
O=C(NC(=S)NNC(=O)c1ccccc1O)c1ccc([N+](=O)[O-])cc1,15.3,.,0.0,17.4,31.8*,10.9
COc1ccc(NC(=O)COC(=O)c2ccc(N3CCCC3=O)cc2)cc1,0.8,.,1.7,-0.5,83.5*,67.0*
CC(C)(C)n1nc2c(c1NC(=O)c1cc(Cl)ccc1[N+](=O)[O-])CS(=O)(=O)C2,-1.2,.,1.2,7.8,-2.2,.
CC(NC(=O)COC(=O)c1ccc(N2CCCC2=O)cc1)c1ccc(F)cc1 (stereo not given),3.8,.,2.7,4.3,77.5*,67.7*
CN(C)S(=O)(=O)c1cccc(NC(=O)COC(=O)c2ccc3c(c2)OCO3)c1,6.8,1.5,5.8,-0.6,55.1*,56.5*
O=C(COC(=O)c1ccc(Br)o1)Nc1cccc(S(=O)(=O)N2CCOCC2)c1,5.4,.,5.3,10.1,6.7,.
Cc1cnc(C(=O)OCC(=O)Nc2cc(S(=O)(=O)N3CCCCC3)ccc2Cl)cn1,-4.9,-9.0,4.8,3.5,-2.7,.
COc1ccc(S(=O)(=O)Nc2ccccc2C(=O)N2CCOCC2)cc1Br,.,.,5.2,-2.3,-3.6,.
Cc1cccc(NC(=O)COC(=O)CN2CCCCCC2=O)c1C,1.6,.,-4.3,-10.8,0.6,.
COc1cccc(C(=O)OCC(=O)NCCc2ccccc2)c1OC,15.2,-9.8,-1.0,9.5,57.7*,44.0*
COC(=O)c1ccc(CNC(=O)COC(=O)/C=C/c2cc(OC)c(OC)c(OC)c2)cc1,-5.6,.,4.3,15.6,1.8,.
COc1cc(OC)cc(C(=O)OCC(=O)NC2CCCCCC2)c1,21.0,.,6.2,14.3,61.0*,59.4*
CC1CCCCC1NC(=O)COC(=O)/C=C/c1ccc2c(c1)OCO2 (stereo not given),11.7,-6.4,6.0,4.8,78.7*,84.0*
SMILES,pPAFAH FP inh,RBBP9 inhibitor,PAFAH1B2 FP inh,PAFAH1B3 inh,PAFAH2 inh,PAFAH2 confirm
CS(=O)(=O)c1ccc(NS(=O)(=O)c2ccc3ccccc3c2)cc1,0.9,.,5.6,8.4,-9.8,.
O=Cc1ccc(OC(=O)CCCCC(=O)Oc2ccc(C=O)cc2)cc1,-1.8,.,3.9,0.2,34.4*,1.5
Cc1cccc(C(=O)NCC(=O)OCC(=O)NC2CCCCC2)c1,4.8,.,1.7,4.7,56.9*,41.5*
CC(C)(C)C(=O)Nc1nc2c(s1)CN(Cc1ccccc1)CC2,-0.1,-12.3,7.0,11.8,2.5,.
Cc1[nH]c2ccccc2c1SCc1nnc(SCc2ccc(Cl)cc2)n1C,8.9,12.6,23.2,4.5,30.1*,30.4*
C[C@H](CO)N1C[C@H](C)[C@@H](CN(C)S(=O)(=O)c2ccc(Cl)cc2)Oc2ccc(NS(=O)(=O)c3ccccc3)cc2CC1=O,20.6,.,9.7,-0.4,10.5,.
O=C(COC(=O)c1cccc(S(=O)(=O)N2CCOCC2)c1)Nc1ccc(Cl)cn1,3.2,.,2.5,5.3,63.6*,47.0*
CC1CCC(NC(=O)COC(=O)c2ccc3ncsc3c2)CC1 (stereo not given),-6.8,.,0.6,5.0,82.7*,69.2*
CC(=O)OCC1=C(C(=O)O)N2C(=O)C(NC(=O)c3ccc(COc4c(C)cccc4Cl)o3)C2SC1 (stereo not given),15.3,-4.2,-4.6,-2.3,42.6*,41.5*
COc1ccc2c3c(cccc13)C(=O)N(O)C2=O,13.2,-8.4,3.8,-1.1,0.2,.
Nc1cccc2nsnc12,5.9,-3.3,1.0,5.6,-0.7,.
CCc1cccc(CC)c1NC(=O)COC(=O)CC1c2ccccc2CCN1S(=O)(=O)c1ccccc1 (stereo not given),22.6,1.5,3.3,-0.1,35.5*,20.6
O=C(NC1CCCC1)c1sc(=S)n2c1[nH]c(=O)c1ccccc12,15.3,0.7,22.0,21.7,38.5*,31.9*
NC(=O)COC(=O)CC12CC3CC(CC(C3)C1)C2,4.8,-11.1,20.5,5.2,4.1,.
Cc1cc(C)c(-c2cc(NC(=O)COC(=O)c3ccc(CO)cc3)n(-c3ccccc3)n2)cc1C,3.2,-13.6,-4.6,-6.5,31.7*,23.3
Cc1ccn(C(C)CC(=O)Nc2ccc(-c3ccno3)cc2)n1 (stereo not given),4.9,.,4.9,-0.8,-4.1,.
O=C(NC1CCCCCCC1)c1c(O)c2ccccc2[nH]c1=O,0.5,-10.2,2.5,-1.4,2.9,.
O=C(COC(=O)C1CC2C=CC1C2)Nc1ccc([N+](=O)[O-])cc1 (stereo not given),20.1,.,9.8,2.0,56.7*,53.9*
CCOc1ccc(C(=O)OCC(=O)NC2CCCC2)cc1OCC,14.4,.,-0.2,3.9,84.5*,82.1*
Oc1oc(-c2ccccc2)nc1C=NCc1ccncc1,14.9,-7.7,1.1,8.1,51.7*,36.7*
COC(=O)c1sccc1Oc1c(Cl)cccc1[N+](=O)[O-],0.5,-5.0,.,.,.,.
CCc1ccc(N/C(=N/c2nc(C)cc(C)n2)NC(C)=O)cc1,3.8,.,6.0,5.7,5.8,.
COC(=O)c1cc2c(s1)-c1ccc(OC)cc1CC2,-3.6,-4.0,-0.8,9.9,0.5,.
CC(C)(C)N(Cc1ccccc1)C(=O)COC(=O)C1=NN(c2ccccc2)C(=O)CC1,.,.,7.9,-3.4,6.4,.

# From PubChem
